Results reported in ChEMBL document CHEMBL1124697, “A new family of water-soluble, third generation antitumor platinum complexes” (J Med Chem, 1989).
Values joined by “and” are separate entries in the source; they are usually repeats but may differ in a detail not shown here. Equal values may be shown once. Each block holds one substance with its values, some of them ahead of it. Active and inactive are the calls of the source.

What was measured:
Colon 26 [1] = assay: Percent survivors when compound administered at 50 mg/kg againstColon 26 cells in balb/C mice; assay type: functional, organism-based; design: dose 50 mg/kg; conditions: Mus musculus
In short: (§1)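 Colon 26 tumor in Balb/C mice. Dosing ip on days 1, 5 and 9 after tumor inoculation, with a 30-day observation period. Readouts are median % increase in life span over control mice and % survivors, given at the optimal dose. Activity threshold is ILS ≥25%. A ≥15% drop in ILS or body weight is rated toxic.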

Colon 26 [2] = assay: Percent in life span when compound administered at 100 mg/kg againstColon 26 cells in balb/C mice; assay type: functional, organism-based; design: dose 100 mg/kg; conditions: Mus musculus
In short: (§2)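 Colon 26 in Balb/C mice. Test agents given ip on days 1, 5 and 9 relative to tumor inoculation; mice observed 30 days. Median % increase in life span at optimal dose, with % survivors noted; ILS ≥25% over controls required for activity; ILS or body weight reduced ≥15% versus controls rated toxic.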

B16 [3] = assay: Percent increase in life span when compound administered at 25 mg/kg against B-16 melanoma cells in […] mice; assay type: functional, organism-based; design: dose 25 mg/kg; conditions: Mus musculus
In short: (§3)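 B-16 melanoma in […] mice; compounds given ip daily on days 1–9 relative to tumor inoculation, animals followed 60 days. Read-out median % increase in life span over controls at optimal dose with % survivors; activity threshold ILS ≥25%; ≥15% reduction in ILS or body weight versus controls rated toxic.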

B16 [4] = assay: Percent increase in life span when compound administered at 12.5 mg/kg against B-16 melanoma cells in […] mice; assay type: functional; conditions: Mus musculus
In short: (§4)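 Median % increase in life span versus controls and % survivors are recorded at the optimal dose. ILS ≥25% counts as active, and a ≥15% reduction in ILS or body weight counts as toxic.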

L1210 [5] = assay: Percent survivors when compound administered at 50 mg/kg against L1210 cisplatin resistant leukemia cells in BDF1 mice; assay type: functional, organism-based; design: dose 50 mg/kg; conditions: Mus musculus
In short: (§5)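 BDF1 mice inoculated with P388, L1210 or cisplatin-resistant L1210 leukemia. Compound given ip on days 1, 5 and 9 relative to tumor inoculation, and mice observed for 30 days. Median % increase in life span over controls and % survivors are reported at the optimal dose. Activity requires ILS ≥25%. Toxicity is rated when ILS or body weight is reduced by ≥15%.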

B16 [6] = assay: Percent survivors when compound administered at 12.5 mg/kg against B-16 melanoma cells in […] mice; assay type: functional; conditions: Mus musculus; in short: as §4
B16 [7] = assay: Percent survivors when compound administered at 25 mg/kg against B-16 melanoma cells in […] mice; assay type: functional, organism-based; design: dose 25 mg/kg; conditions: Mus musculus; in short: as §4
L1210 [8] = assay: Percent survivors when compound administered at 50 mg/kg against L1210 leukemia cells in BDF1 mice; assay type: functional, organism-based; design: dose 50 mg/kg; conditions: Mus musculus; in short: as §5
L1210 [9] = assay: Percent increase in life span when compound administered at 50 mg/kg against L1210 cisplatin resistant leukemia cells in BDF1 mice; assay type: functional, organism-based; design: dose 50 mg/kg; conditions: Mus musculus
In short: (§6)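 BDF1 mice bearing P388, L1210 or cisplatin-resistant L1210 leukemia; ip dosing on days 1, 5 and 9 relative to tumor inoculation, 30-day observation. Median % ILS over controls at optimal dose plus % survivors; ≥25% ILS counted as active, ≥15% reduction in ILS or body weight over controls rated toxic.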

Colon 26 [10] = assay: Percent survivors when compound administered at 100 mg/kg againstColon 26 cells in balb/C mice; assay type: functional, organism-based; design: dose 100 mg/kg; conditions: Mus musculus; in short: as §1
L1210 [11] = assay: Percent increase in life span when compound administered at 50 mg/kg against L1210 leukemia cells in BDF1 mice; assay type: functional, organism-based; design: dose 50 mg/kg; conditions: Mus musculus; in short: as §6
[12] = Water solubility was determined; assay type: ADME; conditions: buffer
L1210 [13] = assay: Percent increase in life span when compound administered at 50 mg/kg against L1210 cisplatin resistant leukemia cells in BDF1 mice; IA=inactive; assay type: functional, organism-based; design: dose 50 mg/kg; conditions: Mus musculus; in short: as §6
P388 [14] = assay: Percent increase in life span when compound administered at 6.2 mg/kg against P388 leukemia cells in BDF1 mice; assay type: functional, organism-based; design: dose 6.2 mg/kg; conditions: Mus musculus; in short: as §6
P388 [15] = assay: Percent survivors when compound administered at 6.2 mg/kg against P388 leukemia cells in BDF1 mice; assay type: functional, organism-based; design: dose 6.2 mg/kg; conditions: Mus musculus; in short: as §5
L1210 [16] = assay: Percent increase in life span when compound administered at 6.2 mg/kg against L1210 leukemia cells in BDF1 mice; assay type: functional, organism-based; design: dose 6.2 mg/kg; conditions: Mus musculus; in short: as §6
B16 [17] = assay: Percent survivors when compound administered at 0.4 mg/kg against B-16 melanoma cells in […] mice; assay type: functional, organism-based; design: dose 0.4 mg/kg; conditions: Mus musculus; in short: as §4
Colon 26 [18] = assay: Percent in life span when compound administered at 1 mg/kg againstColon 26 cells in balb/C mice; assay type: functional, organism-based; design: dose 1 mg/kg; conditions: Mus musculus; in short: as §2
Colon 26 [19] = assay: Percent survivors when compound administered at 1 mg/kg againstColon 26 cells in balb/C mice; assay type: functional, organism-based; design: dose 1 mg/kg; conditions: Mus musculus; in short: as §1
L1210 [20] = assay: Percent survivors when compound administered at 50 mg/kg against L1210 cisplatin resistant leukemia cells in BDF1 mice; IA=inactive; assay type: functional, organism-based; design: dose 50 mg/kg; conditions: Mus musculus; in short: as §5
B16 [21] = assay: Percent increase in life span when compound administered at 0.4 mg/kg against B-16 melanoma cells in […] mice; assay type: functional, organism-based; design: dose 0.4 mg/kg; conditions: Mus musculus; in short: as §3
P388 [22] = assay: Percent survivors when compound administered at 100 mg/kg against P388 leukemia cells in BDF1 mice; assay type: functional, organism-based; design: dose 100 mg/kg; conditions: Mus musculus; in short: as §5
P388 [23] = assay: Percent increase in life span when compound administered at 100 mg/kg against P388 leukemia cells in BDF1 mice; assay type: functional, organism-based; design: dose 100 mg/kg; conditions: Mus musculus; in short: as §6
Colon 26 [24] = assay: Percent in life span when compound administered at 50 mg/kg againstColon 26 cells in balb/C mice; assay type: functional, organism-based; design: dose 50 mg/kg; conditions: Mus musculus; in short: as §1
Mus musculus = assay: Tumor weight inhibition against human mammary MX-1 in Athymic mice after 50 mg/kg optimal dose; assay type: functional, organism-based; design: dose 50 mg/kg; conditions: at 50 mg/kg
L1210 [25] = assay: Percent increase in life span when compound administered at 12.5 mg/kg against L1210 leukemia cells in BDF1 mice; assay type: functional, organism-based; design: dose 12.5 mg/kg; conditions: Mus musculus; in short: as §6
Colon 26 [26] = assay: Percent survivors when compound administered at 3.1 mg/kg against Colon 26 cells in balb/C mice; assay type: functional, organism-based; design: dose 3.1 mg/kg; conditions: Mus musculus; in short: as §1
Colon 26 [27] = assay: Percent in life span when compound administered at 3.1 mg/kg against Colon 26 cells in balb/C mice; assay type: functional, organism-based; design: dose 3.1 mg/kg; conditions: Mus musculus; in short: as §2
P388 [28] = assay: Percent survivors when compound administered at 200 mg/kg against P388 leukemia cells in BDF1 mice; assay type: functional, organism-based; design: dose 200 mg/kg; conditions: Mus musculus; in short: as §5
P388 [29] = assay: Percent increase in life span when compound administered at 200 mg/kg against P388 leukemia cells in BDF1 mice; assay type: functional, organism-based; design: dose 200 mg/kg; conditions: Mus musculus

Substance: Platinum:Formic acid 9-formyloxy-2,4-dioxa-8,10-diaza-spiro[5.5]undec-9-yl ester
Survivors (Colon 26 [1]): 0%
Increase (Colon 26 [2]): 127%
Increase (B16 [3]): 64% and 84%
Increase (B16 [4]): 61%
Survivors (L1210 [5]): 33%
Survivors (B16 [6]): 3%
Survivors (B16 [7]): 0%
Survivors (L1210 [8]): 50%
Increase (L1210 [9]): 168%
Survivors (Colon 26 [10]): 3%
Increase (L1210 [11]): 172%

Water solubility [12]: 10000 µg/mL
Substance: Platinum:2,4,10,15-Tetraoxa-8,16-diaza-dispiro[5.2.6.2]heptadecane-11,14-dione

Substance: CISPLATIN
Increase (L1210 [13]): inactive
Increase (P388 [14]): 140%
Survivors (P388 [15]): 17%
Increase (L1210 [16]): 96%
Survivors (B16 [17]): 0%
Increase (Colon 26 [18]): 47%
Survivors (Colon 26 [19]): 17%
Survivors (L1210 [20]): inactive
Increase (B16 [21]): 36%

Substance: CARBOPLATIN
Increase (L1210 [13]): inactive
Survivors (Colon 26 [1]): 17%
Survivors (P388 [22]): 6%
Increase (P388 [23]): 144%
Increase (Colon 26 [24]): 85%
inhibition (Mus musculus): 90%
Survivors (L1210 [20]): inactive
Increase (L1210 [25]): 35%

Substance: Platinum:9,9-Dichloro-2,4-dioxa-8,10-diaza-spiro[5.5]undecane
Increase (P388 [14]): 173%
Survivors (Colon 26 [26]): 0%
Survivors (P388 [15]): 3%
Increase (Colon 26 [27]): 41%
Increase (B16 [21]): 27%

Substance: Platinum:Formic acid 9-formyloxy-3-methyl-2,4-dioxa-8,10-diaza-spiro[5.5]undec-9-yl ester
Survivors (P388 [28]): 5%
Increase (B16 [3]): 62%
Survivors (B16 [7]): 0%
Increase (P388 [29]): 173%
